# Reference: ChEMBL document CHEMBL3352117, “Piperazine and piperidine carboxamides and carbamates as inhibitors of fatty acid amide hydrolase (FAAH) and monoacylglycerol lipase (MAGL)” (Bioorg Med Chem, 2014)
# Experiments:
# [1] = target: T1, Fatty-acid amide hydrolase 1 (Homo sapiens, UniProt O00519); assay: Inhibition of human recombinant FAAH expressed in COS7 cells using anandamide as substrate; assay type: cell-based, COS-7
# T1 sequence (O00519 whole entry): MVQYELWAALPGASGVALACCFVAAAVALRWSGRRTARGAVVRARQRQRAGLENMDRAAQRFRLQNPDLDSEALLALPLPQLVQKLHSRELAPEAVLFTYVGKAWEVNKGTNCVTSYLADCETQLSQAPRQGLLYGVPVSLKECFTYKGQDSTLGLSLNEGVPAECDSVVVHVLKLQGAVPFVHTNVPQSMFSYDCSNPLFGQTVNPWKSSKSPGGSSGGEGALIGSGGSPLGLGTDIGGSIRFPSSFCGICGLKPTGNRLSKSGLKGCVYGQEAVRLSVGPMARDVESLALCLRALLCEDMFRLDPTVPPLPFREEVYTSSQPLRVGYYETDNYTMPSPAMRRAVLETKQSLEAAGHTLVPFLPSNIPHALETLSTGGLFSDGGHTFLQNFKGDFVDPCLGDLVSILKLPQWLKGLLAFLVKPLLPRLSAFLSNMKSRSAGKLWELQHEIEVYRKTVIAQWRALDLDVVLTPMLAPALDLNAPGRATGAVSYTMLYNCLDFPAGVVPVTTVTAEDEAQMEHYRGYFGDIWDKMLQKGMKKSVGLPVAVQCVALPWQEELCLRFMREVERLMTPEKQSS
# Method in brief: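 Membranes of COS-7 cells transiently overexpressing human recombinant FAAH, 1 ug protein per incubation. Anandamide substrate at 20 uM, including 10 nM 3H-anandamide tracer (specific activity 60 […]/mmol).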
# Homo sapiens = species on record: Homo sapiens; assay: Selectivity ratio of IC50 for human recombinant FAAH to IC50 for human recombinant MAGL
# Monoglyceride lipase = target: T2, Monoglyceride lipase (Homo sapiens, UniProt Q99685); assay: Inhibition of human recombinant MAGL expressed in HEK293 cells using 2-AG as substrate; assay type: cell-based
# T2 sequence (Q99685 whole entry): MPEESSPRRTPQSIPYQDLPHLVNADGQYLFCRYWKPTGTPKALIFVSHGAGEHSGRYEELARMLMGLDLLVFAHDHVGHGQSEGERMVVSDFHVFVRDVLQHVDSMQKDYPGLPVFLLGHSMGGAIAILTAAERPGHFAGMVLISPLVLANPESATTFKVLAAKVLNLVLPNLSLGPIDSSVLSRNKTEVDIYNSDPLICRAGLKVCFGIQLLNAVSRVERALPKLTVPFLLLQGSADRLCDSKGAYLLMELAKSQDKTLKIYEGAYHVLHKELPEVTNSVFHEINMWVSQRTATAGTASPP
# Method in brief: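 Lysates of HEK293 cells transiently overexpressing human recombinant MAGL, 2.5 ug protein per incubation. 2-AG substrate at 50 uM.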
# [2] = target: T3, Fatty-acid amide hydrolase 1 (Homo sapiens) (UniProt O00519); assay: Inhibition of human recombinant FAAH expressed in COS7 cells using anandamide as substrate assessed as remaining activity at 10 uM; assay type: cell-based; conditions: COS-7
# T3 sequence (whole entry): T1 sequence (O00519 whole entry)
# Method in brief: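 Membranes of COS-7 cells transiently overexpressing human FAAH, 1 ug protein per incubation, with 20 uM anandamide substrate including 10 nM 3H-anandamide tracer. Test compound at 10 uM. Remaining activity expressed as % of control, given as range, n = 2.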
# [3] = target: T4, Monoglyceride lipase (Homo sapiens) (UniProt Q99685); assay: Inhibition of human recombinant MAGL expressed in HEK293 cells using 2-AG as substrate assessed as remaining activity at 10 uM
# T4 sequence (whole entry): T2 sequence (Q99685 whole entry)
# Method in brief: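 Lysates of HEK293 cells transiently overexpressing human MAGL, 2.5 ug protein per incubation, with 50 uM 2-AG substrate. Test compound at 10 uM. Remaining activity expressed as % of control, given as range, n = 2.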
SMILES,IC50 ([1]; read-out: IC50) [nM],IC50 ([1]; read-out: pIC50 (converted)) [nM],Ratio IC50 (Homo sapiens),IC50 (Monoglyceride lipase; read-out: IC50) [nM],Activity [2] [%],Activity [3] [%],IC50 (Monoglyceride lipase; read-out: pIC50 (converted)) [nM]
O=C(N1CCN(Cc2cccc(Oc3ccccc3)c2)CC1)n1cncn1,2.7,2.69,4.5,0.6,,,
O=C(N1CCN(Cc2cccc(Oc3ccccc3)c2)CC1)n1ccnc1,15,15.5,,2840,,,
O=C(Nc1ccc([N+](=O)[O-])cc1)N1CCN(Cc2cccc(Oc3ccccc3)c2)CC1,,,,,98,102,
O=C(N1CCN(Cc2ccc(Oc3ccccc3)cc2)CC1)n1ccnc1,3.4,17.4,,660,,,
O=C(Oc1ccc([N+](=O)[O-])cc1)N1CCC(C(c2ccc3c(c2)OCO3)c2ccc3c(c2)OCO3)CC1,,,,42,88,,
COc1ccc(NC(=O)N2CCN(C(c3ccccc3)c3ccccc3)CC2)cc1,,,,,89,86,
CCCCc1ccc(NC(=O)N2CCN(C(c3ccccc3)c3ccccc3)CC2)cc1,,,,,84,92,
O=C(N1CCN(c2ccccc2)CC1)n1cncn1,6,6.03,,132,,,
O=C(N1CCN(Cc2cccc(Oc3ccccc3)c2)CC1)n1nnc2ccccc21,89,89.1,10,7.8,,,
O=C(N1CCN(Cc2cccc(Oc3ccccc3)c2)CC1)n1nnc2cccnc21,23,22.9,4,5.5,,,
CCOC(=O)N1CCN(C(=O)n2nnc3cccnc32)CC1,231,229,,1910,,,
O=C(OCC(Cl)(Cl)Cl)N1CCC(C(O)(c2ccc3c(c2)OCO3)c2ccc3c(c2)OCO3)CC1,,,,,90,89,
O=C(Nc1cccnc1)N1CCN(C(c2ccccc2)c2ccccc2)CC1,,,,,87,101,
O=C(N1CCN(Cc2ccc(Oc3ccccc3)cc2)CC1)n1nnc2ccccc21,708,708,,70,,,
O=C(Nc1ccc([N+](=O)[O-])cc1)N1CCN(C(c2ccccc2)c2ccccc2)CC1,,,,,84,58,
O=C(Nc1ccccc1)N1CCN(C(c2ccccc2)c2ccccc2)CC1,,,,,88,62,
CCOC(=O)N1CCN(C(=O)n2cncn2)CC1,141,141,,1660,,,
O=C(OC(C(F)(F)F)C(F)(F)F)N1CCN(Cc2cccc(Oc3ccccc3)c2)CC1,,,,74,76,,

SMILES,IC50 ([1]; read-out: IC50) [nM],IC50 ([1]; read-out: pIC50 (converted)) [nM],Ratio IC50 (Homo sapiens),IC50 (Monoglyceride lipase; read-out: IC50) [nM],Activity [2] [%],Activity [3] [%],IC50 (Monoglyceride lipase; read-out: pIC50 (converted)) [nM]
O=C(N1CCN(C(c2ccccc2)c2ccccc2)CC1)n1cnc(-c2ccccc2)c1,,,,,62,93,
O=C(Nc1ccc(C(F)(F)F)cc1)N1CCN(C(c2ccccc2)c2ccccc2)CC1,,,,,86,96,
O=C(Oc1ccc([N+](=O)[O-])cc1)N1CCN(Cc2ccc(Oc3ccccc3)cc2)CC1,,,,1100,43,,
O=C(N1CCN(C(c2ccc(F)cc2)c2ccc(F)cc2)CC1)n1cncn1,282,282,,0.9,,,
O=C(Oc1ccc([N+](=O)[O-])cc1)N1CCN(C(c2ccccc2)c2ccccc2)CC1,,,,257,86,,
O=C(N1CCC(C(c2ccc3c(c2)OCO3)c2ccc3c(c2)OCO3)CC1)n1cncn1,4800,4790,> 13000,0.4,,,
O=C(Nc1ccccc1)N1CCN(Cc2cccc(Oc3ccccc3)c2)CC1,3020,3020,,,,98,
COc1ccc(NC(=O)N2CCN(Cc3cccc(Oc4ccccc4)c3)CC2)cc1,,,,,56,78,
O=C(N1CCC(C(O)(c2ccc3c(c2)OCO3)c2ccc3c(c2)OCO3)CC1)n1cncn1,1620,1620,2320,,,,0.692
O=C(N1CCN(C(c2ccccc2)c2ccccc2)CC1)n1nnc2cccnc21,971,977,,1.7,,,
O=C(OCc1ccccc1)N1CCC(C(O)(c2ccc3c(c2)OCO3)c2ccc3c(c2)OCO3)CC1,,,,,92,92,
O=C(N1CCN(C(c2ccccc2)c2ccccc2)CC1)n1cncn1,452,447,,1.3,,,
O=C(Nc1ccccn1)N1CCN(C(c2ccccc2)c2ccccc2)CC1,,,,,87,94,
O=C(N1CCN(C(c2ccccc2)c2ccccc2)CC1)n1ccnc1,2300,2290,,,,51,
O=C(N1CCN(c2ccccc2)CC1)n1nnc2cccnc21,11,11.2,,275,,,
O=C(Oc1ccc([N+](=O)[O-])cc1)N1CCN(C(c2ccc(F)cc2)c2ccc(F)cc2)CC1,,,,347,85,,
O=C(Oc1ccc([N+](=O)[O-])cc1)N1CCC(=C(c2ccc3c(c2)OCO3)c2ccc3c(c2)OCO3)CC1,,,,,89,85,
